What was measured:
[1] = molecular target: Glycogen synthase kinase-3 alpha (Homo sapiens, UniProt P49840); experiment: Inhibition of GSK3A in human HeLa cells lysate pre incubated for 15 mins followed by ATP acyl phosphate probe addition and measured after 10 mins by LC-MS/MS analysis; type: subcellular
[2] = molecular target: T1, Dual specificity mitogen-activated protein kinase kinase 7 (Homo sapiens) (UniProt O14733); experiment: Inhibition of MAP2K7 in human HeLa cells lysate at 50 uM pre incubated for 15 mins followed by ADP acyl phosphate probe addition and measured after 10 mins by LC-MS/MS analysis relative to control; type: subcellular; settings: time 25.0 min
T1 sequence (whole entry): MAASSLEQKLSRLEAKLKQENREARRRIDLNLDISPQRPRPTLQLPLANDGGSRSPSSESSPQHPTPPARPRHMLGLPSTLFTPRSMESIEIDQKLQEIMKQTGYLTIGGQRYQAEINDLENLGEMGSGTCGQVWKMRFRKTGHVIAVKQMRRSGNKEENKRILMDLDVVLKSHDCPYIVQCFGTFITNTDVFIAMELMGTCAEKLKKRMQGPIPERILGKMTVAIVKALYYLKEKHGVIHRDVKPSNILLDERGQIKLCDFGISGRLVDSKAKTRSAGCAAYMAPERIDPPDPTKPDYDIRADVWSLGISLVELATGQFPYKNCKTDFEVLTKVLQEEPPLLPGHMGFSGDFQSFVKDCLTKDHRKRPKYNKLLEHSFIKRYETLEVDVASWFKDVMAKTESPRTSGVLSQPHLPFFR

[3] = molecular target: Serine/threonine-protein kinase/endoribonuclease IRE1 (Homo sapiens, UniProt O75460); experiment: Inhibition of IRE1 in human HeLa cells lysate at 10 uM pre incubated for 15 mins followed by ADP acyl phosphate probe addition and measured after 10 mins by LC-MS/MS analysis relative to control; type: subcellular; settings: time 25.0 min
[4] = molecular target: Calcium/calmodulin-dependent protein kinase kinase 1 (Homo sapiens, UniProt Q8N5S9); experiment: Inhibition of CAMKK1 in human HeLa cells lysate at 2 uM pre incubated for 15 mins followed by ADP acyl phosphate probe addition and measured after 10 mins by LC-MS/MS analysis relative to control; type: subcellular; settings: time 25.0 min
In short: (§1)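 KiNativ profiling in HeLa lysate (5 mg/mL total protein). Lysate incubated 15 min with inhibitor at 50, 10, 2, 0.8 or 0 μM. ATP or ADP acylphosphate probe then added (5 μM final) and reacted 10 min. Reaction stopped with urea and analysed by targeted MS, using up to four fragment ions per kinase peptide-probe conjugate. % inhibition taken against untreated lysate. Run in duplicate.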

[5] = molecular target: Serine/threonine-protein kinase SMG1 (Homo sapiens, UniProt Q96Q15); experiment: Inhibition of SMG1 in human HeLa cells lysate at 50 uM pre incubated for 15 mins followed by ATP acyl phosphate probe addition and measured after 10 mins by LC-MS/MS analysis relative to control; type: subcellular; settings: time 25.0 min
[6] = Inhibition of MST4/YSK1 in human HeLa cells lysate at 50 uM pre incubated for 15 mins followed by ATP acyl phosphate probe addition and measured after 10 mins by LC-MS/MS analysis relative to control; settings: 25 min, condition cancer
[7] = molecular target: Serine/threonine-protein kinase ATR (Homo sapiens, UniProt Q13535); experiment: Inhibition of ATR in human HeLa cells lysate at 2 uM pre incubated for 15 mins followed by ATP acyl phosphate probe addition and measured after 10 mins by LC-MS/MS analysis relative to control; type: subcellular; settings: time 25.0 min
In short: (§2)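 KiNativ-type profiling in HeLa lysate (5 mg/mL total protein). Lysate preincubated 15 min with inhibitor at 50, 10, 2, 0.8 or 0 μM, then ATP or ADP acylphosphate probe added (5 μM final) for 10 min. Reaction stopped with urea and analysed by targeted MS, using up to four fragment ions per kinase peptide-probe conjugate. % inhibition calculated against untreated lysate. Duplicate reactions.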

[8] = molecular target: MAP/microtubule affinity-regulating kinase 3 (Homo sapiens, UniProt P27448); experiment: Inhibition of MARK3 in human HeLa cells lysate at 10 uM pre incubated for 15 mins followed by ATP acyl phosphate probe addition and measured after 10 mins by LC-MS/MS analysis relative to control; type: subcellular; settings: time 25.0 min
[9] = molecular target: STE20-like serine/threonine-protein kinase (Homo sapiens, UniProt Q9H2G2); experiment: Inhibition of SLK in human HeLa cells lysate pre incubated for 15 mins followed by ATP acyl phosphate probe addition and measured after 10 mins by LC-MS/MS analysis; type: subcellular
[10] = molecular target: DNA-dependent protein kinase catalytic subunit (Homo sapiens, UniProt P78527); experiment: Inhibition of PRKDC in human HeLa cells lysate at 10 uM pre incubated for 15 mins followed by ADP acyl phosphate probe addition and measured after 10 mins by LC-MS/MS analysis relative to control; type: subcellular; settings: time 25.0 min
[11] = molecular target: Serine/threonine-protein kinase ULK3 (Homo sapiens, UniProt Q6PHR2); experiment: Inhibition of ULK3 in human HeLa cells lysate pre incubated for 15 mins followed by ADP acyl phosphate probe addition and measured after 10 mins by LC-MS/MS analysis; type: subcellular
[12] = Inhibition of HGK/MINK/TNIK in human HeLa cells lysate at 10 uM pre incubated for 15 mins followed by ADP acyl phosphate probe addition and measured after 10 mins by LC-MS/MS analysis relative to control; settings: 25 min, condition cancer
[13] = molecular target: Serine/threonine-protein kinase 3/4 (Homo sapiens) (UniProt Q13043+Q13188); experiment: Inhibition of MST1/2 in human HeLa cells lysate at 50 uM pre incubated for 15 mins followed by ATP acyl phosphate probe addition and measured after 10 mins by LC-MS/MS analysis relative to control; type: subcellular; settings: time 25.0 min
[14] = molecular target: Serine/threonine-protein kinase B-raf (Homo sapiens, UniProt P15056); experiment: Inhibition of BRAF in human HeLa cells lysate at 2 uM pre incubated for 15 mins followed by ADP acyl phosphate probe addition and measured after 10 mins by LC-MS/MS analysis relative to control; type: subcellular; settings: time 25.0 min; in short: as §2
[15] = Inhibition of MAP3K2/MAP3K3 in human HeLa cells lysate at 2 uM pre incubated for 15 mins followed by ADP acyl phosphate probe addition and measured after 10 mins by LC-MS/MS analysis relative to control; settings: 25 min, condition cancer
[16] = molecular target: Mitogen-activated protein kinase kinase kinase 2 (Homo sapiens) (UniProt Q9Y2U5); experiment: Inhibition of MAP3K2 in human HeLa cells lysate at 10 uM pre incubated for 15 mins followed by ADP acyl phosphate probe addition and measured after 10 mins by LC-MS/MS analysis relative to control; type: subcellular; settings: time 25.0 min
[17] = molecular target: Serine/threonine-protein kinase Nek1 (Homo sapiens, UniProt Q96PY6); experiment: Inhibition of NEK1 in human HeLa cells lysate pre incubated for 15 mins followed by ATP acyl phosphate probe addition and measured after 10 mins by LC-MS/MS analysis; type: subcellular
[18] = Inhibition of CDK5/PRKX/PRKY in human HeLa cells lysate at 10 uM pre incubated for 15 mins followed by ADP acyl phosphate probe addition and measured after 10 mins by LC-MS/MS analysis relative to control; settings: 25 min, condition cancer; in short: as §1

Sequence of Serine/threonine-protein kinase ULK3 (Q6PHR2 whole entry): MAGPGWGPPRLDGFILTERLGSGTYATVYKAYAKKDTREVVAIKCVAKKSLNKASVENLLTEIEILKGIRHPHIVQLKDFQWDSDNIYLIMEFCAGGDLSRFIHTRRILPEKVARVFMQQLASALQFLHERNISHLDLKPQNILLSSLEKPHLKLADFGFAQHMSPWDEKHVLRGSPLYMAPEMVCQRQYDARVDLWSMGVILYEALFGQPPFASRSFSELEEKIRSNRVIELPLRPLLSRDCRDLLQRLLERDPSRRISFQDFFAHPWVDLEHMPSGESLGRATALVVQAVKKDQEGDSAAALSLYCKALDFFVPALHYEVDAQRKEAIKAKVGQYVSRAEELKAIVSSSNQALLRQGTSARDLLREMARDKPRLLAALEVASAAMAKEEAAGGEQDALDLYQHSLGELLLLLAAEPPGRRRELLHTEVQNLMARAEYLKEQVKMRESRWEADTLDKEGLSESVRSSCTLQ
Sequence of Serine/threonine-protein kinase/endoribonuclease IRE1 (O75460 19-977 limits assumed): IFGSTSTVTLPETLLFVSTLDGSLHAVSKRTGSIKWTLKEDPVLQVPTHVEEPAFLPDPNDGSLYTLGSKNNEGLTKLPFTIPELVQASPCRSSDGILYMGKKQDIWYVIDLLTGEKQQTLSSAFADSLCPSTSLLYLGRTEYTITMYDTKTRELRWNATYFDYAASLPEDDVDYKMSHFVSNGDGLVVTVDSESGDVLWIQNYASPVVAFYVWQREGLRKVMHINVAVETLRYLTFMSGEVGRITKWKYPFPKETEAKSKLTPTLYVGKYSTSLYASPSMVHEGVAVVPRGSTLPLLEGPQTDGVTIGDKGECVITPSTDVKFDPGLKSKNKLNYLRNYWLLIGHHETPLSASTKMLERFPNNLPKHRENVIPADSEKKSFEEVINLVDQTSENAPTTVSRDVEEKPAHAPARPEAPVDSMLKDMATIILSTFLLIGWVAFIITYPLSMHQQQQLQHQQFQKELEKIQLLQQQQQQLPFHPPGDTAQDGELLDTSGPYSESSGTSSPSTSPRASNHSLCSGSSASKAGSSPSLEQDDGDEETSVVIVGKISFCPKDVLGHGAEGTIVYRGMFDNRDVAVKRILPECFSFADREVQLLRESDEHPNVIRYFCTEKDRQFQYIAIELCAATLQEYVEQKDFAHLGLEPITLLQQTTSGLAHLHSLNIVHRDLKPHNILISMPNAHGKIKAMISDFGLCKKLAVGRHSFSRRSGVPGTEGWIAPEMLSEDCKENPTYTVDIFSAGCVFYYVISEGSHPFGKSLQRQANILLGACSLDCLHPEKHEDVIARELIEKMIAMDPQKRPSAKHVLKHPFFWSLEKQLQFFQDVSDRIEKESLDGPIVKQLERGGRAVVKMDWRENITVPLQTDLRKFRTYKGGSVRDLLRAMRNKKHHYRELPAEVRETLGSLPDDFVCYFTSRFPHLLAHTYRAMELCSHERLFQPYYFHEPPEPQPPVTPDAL
Sequence of Serine/threonine-protein kinase ATR (Q13535 whole entry, looked up, the tested form may be a part): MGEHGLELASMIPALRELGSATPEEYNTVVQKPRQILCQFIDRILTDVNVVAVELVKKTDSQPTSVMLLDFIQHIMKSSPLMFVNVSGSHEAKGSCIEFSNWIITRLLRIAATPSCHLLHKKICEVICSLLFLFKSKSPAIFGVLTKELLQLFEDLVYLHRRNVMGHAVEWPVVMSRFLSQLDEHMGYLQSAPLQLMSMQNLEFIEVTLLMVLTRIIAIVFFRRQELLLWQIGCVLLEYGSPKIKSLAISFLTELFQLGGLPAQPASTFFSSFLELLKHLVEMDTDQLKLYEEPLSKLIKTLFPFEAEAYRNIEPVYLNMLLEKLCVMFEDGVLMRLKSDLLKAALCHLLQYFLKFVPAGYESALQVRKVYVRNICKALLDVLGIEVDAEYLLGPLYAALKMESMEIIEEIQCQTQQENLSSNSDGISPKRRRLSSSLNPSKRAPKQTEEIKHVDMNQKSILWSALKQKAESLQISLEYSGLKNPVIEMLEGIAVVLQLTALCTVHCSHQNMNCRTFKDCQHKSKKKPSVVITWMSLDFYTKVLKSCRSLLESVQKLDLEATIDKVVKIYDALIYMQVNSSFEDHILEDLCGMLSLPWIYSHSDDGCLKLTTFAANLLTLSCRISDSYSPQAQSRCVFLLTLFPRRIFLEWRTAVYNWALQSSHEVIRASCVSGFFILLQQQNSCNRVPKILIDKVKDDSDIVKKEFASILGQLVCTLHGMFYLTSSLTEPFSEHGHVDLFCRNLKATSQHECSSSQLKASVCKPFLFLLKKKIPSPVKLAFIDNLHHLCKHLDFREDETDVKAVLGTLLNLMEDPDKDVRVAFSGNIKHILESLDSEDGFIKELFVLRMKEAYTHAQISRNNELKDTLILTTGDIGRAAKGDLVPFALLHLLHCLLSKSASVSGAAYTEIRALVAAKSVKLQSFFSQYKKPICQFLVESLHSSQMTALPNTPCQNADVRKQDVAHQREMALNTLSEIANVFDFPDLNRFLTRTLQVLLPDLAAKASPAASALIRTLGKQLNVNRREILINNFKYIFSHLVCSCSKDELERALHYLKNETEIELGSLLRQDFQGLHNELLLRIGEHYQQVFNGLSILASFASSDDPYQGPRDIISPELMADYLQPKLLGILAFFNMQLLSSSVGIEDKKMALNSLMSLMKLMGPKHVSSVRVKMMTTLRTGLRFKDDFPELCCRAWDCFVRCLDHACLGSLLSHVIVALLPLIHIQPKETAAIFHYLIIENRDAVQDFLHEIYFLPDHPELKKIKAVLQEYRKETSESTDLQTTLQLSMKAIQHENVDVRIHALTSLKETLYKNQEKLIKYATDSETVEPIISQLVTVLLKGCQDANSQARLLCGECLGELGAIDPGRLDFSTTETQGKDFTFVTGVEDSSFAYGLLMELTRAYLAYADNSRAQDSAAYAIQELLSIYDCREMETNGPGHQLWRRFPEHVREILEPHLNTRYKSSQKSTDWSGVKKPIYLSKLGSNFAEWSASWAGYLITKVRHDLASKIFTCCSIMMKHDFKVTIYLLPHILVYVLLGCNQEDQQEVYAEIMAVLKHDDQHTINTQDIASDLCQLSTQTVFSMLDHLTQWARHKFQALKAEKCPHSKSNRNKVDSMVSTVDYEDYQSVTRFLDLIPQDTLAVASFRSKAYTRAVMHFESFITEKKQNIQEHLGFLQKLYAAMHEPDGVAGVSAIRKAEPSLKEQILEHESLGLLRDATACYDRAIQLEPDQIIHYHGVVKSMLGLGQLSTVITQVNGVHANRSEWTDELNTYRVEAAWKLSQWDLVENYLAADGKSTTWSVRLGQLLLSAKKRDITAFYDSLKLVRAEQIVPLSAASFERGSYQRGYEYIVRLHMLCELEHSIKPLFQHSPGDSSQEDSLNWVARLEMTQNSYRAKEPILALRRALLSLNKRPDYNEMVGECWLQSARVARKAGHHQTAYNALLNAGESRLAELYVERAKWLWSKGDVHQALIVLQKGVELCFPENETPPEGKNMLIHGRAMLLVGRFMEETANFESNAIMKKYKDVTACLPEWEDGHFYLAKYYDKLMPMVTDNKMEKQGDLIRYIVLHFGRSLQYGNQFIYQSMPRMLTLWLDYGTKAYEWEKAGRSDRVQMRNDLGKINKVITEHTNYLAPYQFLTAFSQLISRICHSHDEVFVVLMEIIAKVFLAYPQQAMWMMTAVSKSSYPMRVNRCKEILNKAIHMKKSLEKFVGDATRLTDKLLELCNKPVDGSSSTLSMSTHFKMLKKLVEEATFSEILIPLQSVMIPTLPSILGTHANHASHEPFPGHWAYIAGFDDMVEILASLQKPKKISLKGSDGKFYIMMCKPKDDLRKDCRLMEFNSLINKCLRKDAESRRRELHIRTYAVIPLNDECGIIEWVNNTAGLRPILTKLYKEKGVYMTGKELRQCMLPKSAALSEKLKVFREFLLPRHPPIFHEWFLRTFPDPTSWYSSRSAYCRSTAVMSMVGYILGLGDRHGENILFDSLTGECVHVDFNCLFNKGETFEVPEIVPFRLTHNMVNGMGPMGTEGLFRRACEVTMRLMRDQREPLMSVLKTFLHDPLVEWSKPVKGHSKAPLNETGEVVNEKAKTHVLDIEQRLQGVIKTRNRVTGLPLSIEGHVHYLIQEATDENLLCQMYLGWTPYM
Sequence of Serine/threonine-protein kinase 3/4 (Homo sapiens) (Q13043 whole entry, looked up): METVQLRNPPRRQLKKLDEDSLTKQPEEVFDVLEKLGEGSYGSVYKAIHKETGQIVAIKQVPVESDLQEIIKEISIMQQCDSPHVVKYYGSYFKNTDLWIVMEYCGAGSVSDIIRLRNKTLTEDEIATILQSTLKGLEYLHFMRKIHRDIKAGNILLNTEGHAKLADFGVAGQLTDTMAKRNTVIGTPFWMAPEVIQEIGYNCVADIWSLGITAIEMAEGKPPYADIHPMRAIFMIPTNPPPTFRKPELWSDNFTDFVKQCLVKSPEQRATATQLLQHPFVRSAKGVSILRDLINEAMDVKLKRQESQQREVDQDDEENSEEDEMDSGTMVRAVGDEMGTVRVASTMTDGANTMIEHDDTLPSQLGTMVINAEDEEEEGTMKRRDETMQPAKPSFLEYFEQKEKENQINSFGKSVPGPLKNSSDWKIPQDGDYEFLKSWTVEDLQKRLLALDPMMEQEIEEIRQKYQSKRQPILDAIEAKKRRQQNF
Sequence of Serine/threonine-protein kinase 3/4 (Homo sapiens) (Q13188 whole entry, looked up): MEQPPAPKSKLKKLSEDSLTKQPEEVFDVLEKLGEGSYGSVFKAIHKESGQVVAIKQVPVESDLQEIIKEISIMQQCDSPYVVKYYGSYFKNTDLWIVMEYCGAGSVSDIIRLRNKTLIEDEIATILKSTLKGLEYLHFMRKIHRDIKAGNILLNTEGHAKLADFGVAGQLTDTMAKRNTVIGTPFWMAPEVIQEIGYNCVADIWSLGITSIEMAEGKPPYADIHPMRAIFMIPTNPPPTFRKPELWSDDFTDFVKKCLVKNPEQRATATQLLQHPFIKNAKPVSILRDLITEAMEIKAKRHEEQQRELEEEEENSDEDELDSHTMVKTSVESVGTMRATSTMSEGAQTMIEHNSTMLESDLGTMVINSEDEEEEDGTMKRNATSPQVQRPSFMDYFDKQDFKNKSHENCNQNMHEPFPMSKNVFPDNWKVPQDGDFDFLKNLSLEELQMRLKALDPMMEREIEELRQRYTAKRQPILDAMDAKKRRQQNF

CCOc1cc(N2CCC(O)CC2)ccc1Nc1ncc2c(n1)N(C)c1ccccc1C(=O)N2C
IC50 [1]: > 50 µM
inhibition [2]: 4.2%
inhibition [3]: 15.6%
inhibition [4]: -5.2%
inhibition [5]: -1.9%
inhibition at 50 µM [6]: -6.1%
inhibition [7]: 25.9%
inhibition [8]: -9.2%
IC50 [9]: > 50 µM
inhibition [10]: -4.8%
IC50 [11]: > 50 µM
inhibition at 10 µM [12]: -25.3%
inhibition [13]: 11.3%
inhibition [14]: 10.5%
inhibition at 2 µM [15]: 4.6%
inhibition [16]: 36.2%
IC50 [17]: > 50 µM
inhibition at 10 µM [18]: -0.1%
